Here are results for 33 compounds from ChEMBL document CHEMBL4811254, “Beyond Basicity: Discovery of Nonbasic DENV-2 Protease Inhibitors with Potent Activity in Cell Culture” (J Med Chem, 2021).

The target in series [1] is Prothrombin (Homo sapiens) (UniProt P00734). Put plainly: Inhibition of thrombin in human plasma using Boc-Val-Pro-Arg-AMC as substrate at 25 uM preincubated with enzyme for 15 mins followed by substrate addition and measured for 15 mins by fluorimetric assay. In kind it is cell-free. Particulars: time 30.0 min.
Series [2] deals with Genome polyprotein (dengue virus type 2) (UniProt P29990). Put plainly: Inhibition of NS2B-NS3 protease in DENV2proHeLa system assessed as inhibition of luciferase signal at 12.5 uM incubated for 24 hrs by luciferase reporter gene assay. It is filed as cell-based. The conditions noted are these: HeLa. In a few lines: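 Stable DENV2proHeLa cells seeded at 2 × 10⁴/well and dosed immediately, then incubated 24 h at 37 °C. Cells lysed 15 min at room temperature. Luciferase read with coelenterazine (2.75 μM in PBS) injection, luminescence 5 s. Triplicates; percent inhibition calculated relative to untreated control; background from cell-free wells.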
(In general: A reporter such as luciferase makes a cellular process visible.)

A further series addresses Trypsin (Homo sapiens) (UniProt P07477+P07478+P35030). Put plainly: Inhibition of trypsin (unknown origin) using Boc-Val-Pro-Arg-AMC as substrate at 50 uM preincubated with enzyme for 15 mins followed by substrate addition and measured for 15 mins by fluorimetric assay. In kind it is protein assay. Particulars: time 30.0 min.
The nature of series [3]: Cytotoxicity against human HeLa cells assessed as reduction in cell viability incubated for 24 hrs by CellTiter-Blue assay. It is filed as cell-based. In a few lines:
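Viability by CellTiter-Blue in HeLa or Huh-7 cells exposed to compound dilutions. Plates run in parallel with the reporter assay (HeLa) or the virus titer assay (Huh-7).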
(In general: The colour change of resazurin is a common sign of viable cells or microbes.)

Another series has as its target Genome polyprotein (dengue virus type 2, UniProt P29990). Put plainly: Inhibition of NS2B-NS3 protease in DENV2proHeLa system assessed as inhibition of luciferase signal incubated for 24 hrs by luciferase reporter gene assay. In kind it is cell-based, HeLa. In a few lines: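 HeLa cells stably carrying the reporter system, 2 × 10⁴ per well, given inhibitor at seeding and held 24 h at 37 °C. Cells lysed 15 min at room temperature. Luciferase read for 5 s after injecting coelenterazine (2.75 μM in PBS). Triplicate wells per concentration; percent inhibition taken against untreated cells. EC50/EC90 from 4-parameter dose-response fit, background from cell-free wells subtracted.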

The source made the active and inactive calls. The rule behind the calls is not given here.

For the compound `NC(=O)c1cccc(NC(=O)[C@@H](NC(=O)c2ccc(Oc3ccccc3)cc2)c2ccc(Oc3ccccc3)cc2)c1`, the inhibition entry (in series [1]; at Trypsin (Homo sapiens)) was “inactive” in each case. The inhibition (commonly the change of the read-out against control, counted positive when it falls) in series [2] was determined as 73%. Moreover, in series [3], the CC50 – broadly, the concentration that lowers cell viability or growth by half – at 24 h was over 50 µM. The EC50 – broadly, the concentration that produces a half-maximal response – at Genome polyprotein is 2.9 µM.

Regarding `CCCCCC(=O)N[C@H](C(=O)NCc1ccc(NC(N)=O)cc1)c1ccc(OCc2ccccc2)cc1`, the inhibition result (in series [1]; on Trypsin (Homo sapiens)) was “inactive” each time.

Turning to `CCCCCC(=O)N[C@H](C(=O)NCC1CCC(C(N)=O)CC1)c1ccc(OCc2ccccc2)cc1` (some centres not stated), the inhibition result (in series [1]; on Trypsin (Homo sapiens)) was “inactive” in each case. Further, the inhibition in series [2] was 29%. In addition, the CC50 at 24 h in series [3] is over 50 µM.

Take `CCCCCC(=O)N[C@H](C(=O)Nc1ccc(CO)cc1)c1ccc(OCc2ccccc2)cc1`: the inhibition entry (in series [1]; at Trypsin (Homo sapiens)) was “inactive” throughout. Also, the inhibition in series [2] worked out at 48%. In addition, in series [3], the CC50 at 24 h is over 50 µM. Besides, the EC50 at Genome polyprotein amounted to 18 µM.

In the case of `CCCCCC(=O)N[C@@H](Cc1ccccc1)C(=O)NCc1ccc(C(N)=O)cc1`, the inhibition result (in series [1]; at Trypsin (Homo sapiens)) was “inactive” in each case. In addition, the inhibition in series [2] is under 10%. For the same compound, in series [3], the CC50 at 24 h was over 50 µM.

As to `CCCCCC(=O)N[C@H](C(=O)NCc1ccc(C(=O)NO)cc1)c1ccc(OCc2ccccc2)cc1`, the inhibition result (in series [1]; at Trypsin (Homo sapiens)) was “inactive” each time. Further, the inhibition in series [2] was found to be 40%. Further, the CC50 at 24 h in series [3] is over 50 µM.

On to `CCCCCC(=O)N[C@H](C(=O)NCc1ccc(C(N)=O)cc1)c1ccc(C(F)(F)F)cc1`, for which the inhibition entry (in series [1]; on Trypsin (Homo sapiens)) was “inactive” in each case. For the same compound, in series [2], the inhibition turned out to be 31%. Further, the CC50 at 24 h in series [3] was over 50 µM.

With `NC(=O)c1ccc(CNC(=O)[C@@H](NC(=O)/C=C/c2ccccc2)c2ccc(OCc3ccccc3)cc2)cc1`, the inhibition result (in series [1]; on Trypsin (Homo sapiens)) was “inactive” throughout. Further, the inhibition in series [2] turned out to be 34%. Further, the CC50 at 24 h in series [3] is over 50 µM.

In the case of `CCCC(O)C(=O)N[C@H](C(=O)NCc1ccc(C(N)=O)cc1)c1ccc(OCc2ccccc2)cc1` (some centres not stated), the inhibition result (in series [1]; on Trypsin (Homo sapiens)) was “inactive” throughout. Besides, the inhibition in series [2] was under 10%. Besides, in series [3], the CC50 at 24 h was over 50 µM.

For `CCCCCC(=O)N[C@H](C(=O)Nc1ccc(C(N)=O)cc1)c1ccc(OCc2ccccc2)cc1`, the inhibition result (in series [1]; on Trypsin (Homo sapiens)) was “inactive” in each case. Further, the inhibition in series [2] was 58%. The CC50 at 24 h in series [3] was over 12.5 µM. Besides, the concentration for a half-maximal effect (EC50) at Genome polyprotein was 7 µM.

As for `NC(=O)c1cccc(NC(=O)[C@@H](NC(=O)c2ccc(Oc3cccc(Cl)c3)cc2)c2ccc(OCc3ccccc3)cc2)c1`, the inhibition result (in series [1]; at Trypsin (Homo sapiens)) was “inactive” each time. Further, the inhibition in series [2] worked out at 87%. For the same compound, the CC50 at 24 h in series [3] was over 100 µM. Besides, the EC50 on Genome polyprotein was determined as 1 µM.

Regarding `CCCCCC(=O)N[C@H](C(=O)NCc1ccc(C(=O)O)cc1)c1ccc(OCc2ccccc2)cc1`, the inhibition entry (in series [1]; on Trypsin (Homo sapiens)) was “inactive” each time. In addition, in series [2], the inhibition came out at 14%. Also, the CC50 at 24 h in series [3] was over 50 µM.

Regarding `NC(=O)c1cccc(NC(=O)[C@@H](NC(=O)C2CCN(c3ccccc3)CC2)c2ccc(OCc3ccccc3)cc2)c1`, the inhibition entry (in series [1]; at Trypsin (Homo sapiens)) was “inactive” each time. The inhibition in series [2] stood at 46%. In addition, the CC50 at 24 h in series [3] is over 50 µM.

As for `NC(=O)c1ccc(CNC(=O)[C@@H](N)c2ccc(OCc3ccccc3)cc2)cc1`, the inhibition result (in series [1]; on Trypsin (Homo sapiens)) was “inactive” throughout. In addition, the inhibition in series [2] stood at 33%. Moreover, the CC50 at 24 h in series [3] was over 50 µM.

Turning to `CCCCCC(=O)N[C@H](C(=O)N1CCC(C(N)=O)CC1)c1ccc(OCc2ccccc2)cc1`, the inhibition entry (in series [1]; at Trypsin (Homo sapiens)) was “inactive” each time. For the same compound, the inhibition in series [2] was found to be 28%. In series [3], the CC50 at 24 h is over 50 µM.

Consider `CC(C)CCOc1ccc(C(=O)N[C@H](C(=O)Nc2cccc(C(N)=O)c2)c2ccc(OCc3ccccc3)cc2)cc1`, for which the inhibition result (in series [1]; at Trypsin (Homo sapiens)) was “inactive” in each case. In series [2], the inhibition stood at 49%. Moreover, in series [3], the CC50 at 24 h was over 50 µM.

As for `CCCCCC(=O)N[C@H](C(=O)NCc1ccc(C(N)=O)cc1)c1ccc(O)cc1`, the inhibition entry (in series [1]; at Trypsin (Homo sapiens)) was “inactive” in each case. In addition, the inhibition in series [2] is under 10%. Further, the CC50 at 24 h in series [3] is over 100 µM.

Regarding `CCCCCC(=O)N[C@H](C(=O)Nc1ccc(OC)cc1)c1ccc(OCc2ccccc2)cc1`, the inhibition result (in series [1]; on Trypsin (Homo sapiens)) was “inactive” in each case. Further, the inhibition in series [2] was found to be 10%. For the same compound, in series [3], the CC50 at 24 h was over 25 µM.

For the compound `COCCOCC(=O)N[C@H](C(=O)NCc1ccc(C(N)=O)cc1)c1ccc(OCc2ccccc2)cc1`, the inhibition entry (in series [1]; on Trypsin (Homo sapiens)) was “inactive” in each case. For the same compound, the inhibition in series [2] amounted to 27%. The CC50 at 24 h in series [3] is over 50 µM.

As for `CCCCCC(=O)N[C@H](C(=O)NCCc1ccccc1)c1ccc(OCc2ccccc2)cc1`, the inhibition result (in series [1]; on Trypsin (Homo sapiens)) was “inactive” in each case. The CC50 at 24 h in series [3] is under 12.5 µM.

Take `Cc1ccc(C(=O)c2cc(O)c(O)c([N+](=O)[O-])c2)cc1` [TOLCAPONE]: the inhibition in series [2] worked out at 59%. Besides, in series [3], the CC50 at 24 h was over 25 µM. The EC50 at Genome polyprotein was determined as 7.1 µM.

In the case of `CCCCCC(=O)N[C@H](C(=O)NCc1ccc(C(N)=O)cc1)c1ccccc1`, the inhibition entry (in series [1]; on Trypsin (Homo sapiens)) was “inactive” throughout. In series [2], the inhibition came to 15%. Moreover, in series [3], the CC50 at 24 h is over 50 µM.

With `NC(=O)c1ccc(CNC(=O)[C@@H](NC(=O)C2CCC2)c2ccc(OCc3ccccc3)cc2)cc1`, the inhibition entry (in series [1]; at Trypsin (Homo sapiens)) was “inactive” each time. The inhibition in series [2] is 45%. The CC50 at 24 h in series [3] is over 50 µM.

Consider `CCCCCC(=O)N[C@H](C(=O)Nc1ccc(CC(N)=O)cc1)c1ccc(OCc2ccccc2)cc1`, for which the inhibition entry (in series [1]; at Trypsin (Homo sapiens)) was “inactive” each time. The inhibition in series [2] was determined as 47%. Besides, the CC50 at 24 h in series [3] is over 50 µM.

As for `NC(=O)c1ccc(CNC(=O)[C@@H](NCc2ccccc2)c2ccc(OCc3ccccc3)cc2)cc1`, the inhibition entry (in series [1]; on Trypsin (Homo sapiens)) was “inactive” each time. In addition, in series [2], the inhibition amounted to 36%. Moreover, the CC50 at 24 h in series [3] is over 50 µM.

With `CCCCCC(=O)N[C@H](C(=O)NCc1cccc(OC)c1)c1ccc(OCc2ccccc2)cc1`, the inhibition result (in series [1]; at Trypsin (Homo sapiens)) was “inactive” in each case. Moreover, the inhibition in series [2] is under 10%. Further, in series [3], the 50% cytotoxic concentration (CC50) at 24 h was over 50 µM.

As for `CCCCCC(=O)N[C@H](C(=O)NCc1ccc(Cl)cc1)c1ccc(OCc2ccccc2)cc1`, the inhibition entry (in series [1]; at Trypsin (Homo sapiens)) was “inactive” throughout. For the same compound, in series [2], the inhibition was 14%. Further, the CC50 at 24 h in series [3] is over 50 µM.

As for `CCCCCC(=O)N[C@H](C(=O)NCc1ccccc1)c1ccc(OCc2ccccc2)cc1`, the inhibition result (in series [1]; at Trypsin (Homo sapiens)) was “inactive” in each case. Also, the inhibition in series [2] is under 10%. In addition, the CC50 at 24 h in series [3] is over 50 µM.

For the compound `CCCCCC(=O)N[C@@H](C(=O)NCc1ccc(C(N)=O)cc1)c1ccc(OCc2ccc(C(F)(F)F)cc2)cc1`, the inhibition entry (in series [1]; on Trypsin (Homo sapiens)) was “inactive” in each case. Besides, the inhibition in series [2] was 42%. In addition, the CC50 at 24 h in series [3] was over 50 µM.

For the compound `CCCCCC(=O)N[C@H](C(=O)Nc1ccc(S(N)(=O)=O)cc1)c1ccc(OCc2ccccc2)cc1`, the inhibition result (in series [1]; on Trypsin (Homo sapiens)) was “inactive” throughout. Moreover, the inhibition in series [2] was under 10%. In addition, the CC50 at 24 h in series [3] is over 50 µM.

As for `CCCCCC(=O)N[C@@H](C(=O)NCc1ccc(C(N)=O)cc1)c1ccc(OCc2ccccc2)cc1`, the inhibition result (in series [1]; on Trypsin (Homo sapiens)) was “inactive” each time. Also, the inhibition in series [2] was 35%. Besides, in series [3], the CC50 at 24 h is over 50 µM.

`NCCCCCC(=O)N[C@H](C(=O)NCc1ccc(C(N)=O)cc1)c1ccc(OCc2ccccc2)cc1`: the inhibition result (in series [1]; at Trypsin (Homo sapiens)) was “inactive” each time. Moreover, in series [2], the inhibition was found to be 14%. Besides, the CC50 at 24 h in series [3] was over 50 µM.

For the compound `CCCCCC(=O)N[C@H](C(=O)Nc1ccccc1C(N)=O)c1ccc(OCc2ccccc2)cc1`, the inhibition entry (in series [1]; at Trypsin (Homo sapiens)) was “inactive” throughout. For the same compound, the inhibition in series [2] was found to be 13%. Moreover, the CC50 at 24 h in series [3] was over 50 µM.
